# Source: PubChem BioAssay
# TPT1 inhibitor = C. albicans TPT1 enzyme inhibition. recombinant caTPT1, FP RNA substrate dephosphorylation. inhibition, % at 5 µM. actives 0.81% (n = 300,000). AID 1962;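 active = inhibition above the mean of all tested compounds plus 3 SD, set per screening campaign, cut at about 24% in these data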;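 also: plate controls were DMSO alone for no effect and ferristatin control at 100 nM for full effect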
# CSN deneddyl inh = blocks human CSN-mediated cullin deneddylation; Q92905; actives 0.38% (n = 360,000); inhibition, % at 12.5 µM; Purified CSN, SCF-Nedd8-OG deneddylation, fluorescence polarization;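 active = pattern-corrected inhibition above about 35%, with an unprinted fluorescence ratio check between 0.5 and 1.5, limit read from the data, passing the limit was not always enough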;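 also: 0% = enzyme with substrate and 100% = substrate without enzyme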
# Target sequence (Q92905 whole entry, looked up, one chain of several): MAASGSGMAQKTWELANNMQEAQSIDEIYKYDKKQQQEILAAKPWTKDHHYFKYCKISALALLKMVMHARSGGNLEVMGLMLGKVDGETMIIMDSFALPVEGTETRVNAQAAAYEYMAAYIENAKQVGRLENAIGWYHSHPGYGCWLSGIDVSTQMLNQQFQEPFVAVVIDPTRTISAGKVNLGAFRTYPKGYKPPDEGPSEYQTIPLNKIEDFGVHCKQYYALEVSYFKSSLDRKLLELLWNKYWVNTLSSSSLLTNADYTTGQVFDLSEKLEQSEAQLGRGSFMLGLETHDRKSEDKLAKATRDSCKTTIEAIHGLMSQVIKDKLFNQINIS
#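 Assay system: Purified human Csn5 enzyme expressed in HEK293T cells | Amount: Enzyme 0.24 nM | Measured by: Fluorescence polarization readout | Medium: Tris/NaCl/DTT buffer, pH 7.5 | Compound dosing: One concentration, 12.5 µM, 0.25% DMSO | Times: 90 min incubation of compound, enzyme and substrate at room temperature | Control set: no-enzyme wells high, enzyme-with-substrate wells low | Read-out: % inhibition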
# Rtt109 HAT inh = inhibitors of Candida albicans Rtt109/Vps75 histone acetyltransferase | actives 0.16% (n = 330,000) | purified Rtt109/Vps75, ThioGlo CoA-SH fluorescence, 4 h | inhibition, % at 34.9 µM | Q5AAJ8 | AID 540336;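 active = inhibition of at least 50% in every replicate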
# HNF4A DNA FP = change in binding of human HNF4 alpha to DNA; HNF4a-FITC DNA binding, fluorescence polarization, 1 h; activity change, % at 10 µM; AID 1224865; actives 0.3% (n = 360,000); in the data active = activity change above about 30%, passing the limit was not always enough
# An asterisk follows results filed as active; ? = inconclusive; · = not tested or not shown. Only some compounds are listed: those with a hit (about 1.2% of all), similar ones and a draw of the others.
SMILES,TPT1 inhibitor,CSN deneddyl inh,Rtt109 HAT inh,HNF4A DNA FP
Cc1ccc(C(=O)Nc2ccc(F)cc2)cc1NC1=NC2CS(=O)(=O)CC2S1 (centres undefined),-2,-4,-21,2
CCOC(=O)c1c(C)oc2c1c(C=NCCO)c(O)c1ccccc12,·,-15,53*,-8
O=c1oc(/C=C/c2ccco2)nc2sc3c(c12)CCC3,0,42*,3,-11
COc1ccc(OC)c(S(=O)(=O)n2ccnc2C(C)C)c1,-1,2,4,-1
CSCCC(NC(=O)c1ccc(C(C)(C)C)cc1)C(=O)OCC(=O)N1CCCC1=O (centres undefined),·,67*,5,0
Cc1cc(C(=O)Nc2c(C)n(C)n(-c3ccccc3)c2=O)c2ccccc2n1,-6,2,-1,2
C#CCOCCOCCOCCNc1nc(N2CCN(C(=O)CCCCCCCCCCNC(=O)Cn3cc(C[C@@H](C)O)nn3)CC2)nc(N2CCN(C(=O)CCCCCCCCCCNC(=O)[C@H](CCCN=C(N)N)n3cc(C[C@@H](C)CC)nn3)CC2)n1,0,44*,?,160
CCN1C(=O)S/C(=C/c2ccc(Sc3nc4ccccc4[nH]3)o2)C1=O,0,10,-10,102*
COc1cc(/C=C2\SC(c3ccccc3)=NC2=O)cc(Cl)c1O,·,-8,-2,4
CN1CCc2c(sc3c2C(=O)NC(c2ccccn2)N3)C1 (centres undefined),-10,-12,-47,-17
CC[n+]1ccc(/C=C/c2ccc(N(C)C)cc2)c2ccccc21,·,0,-12,4
COc1ccc(C(C)(C)C)cc1NC(=O)COC(=O)CN1C(=O)NC2(CCCCC2C)C1=O (centres undefined),·,-3,6,-4
O=C1CN(S(=O)(=O)c2ccccc2)CCN1,·,1,-8,0
CC1(C)CC(=O)c2c(O)cc(O)cc2O1,0,6,-5,-2
O=C(c1cccc([N+](=O)[O-])c1)c1ccc2[nH]c(=O)[nH]c2c1,4,97*,-8,4
Cc1ccc(/C=N/NC(=O)c2nnn(-c3nonc3N)c2CSc2ccc(Cl)cc2)o1,-2,1,1,-3
CC(C)C1Cc2c(sc(NC(=S)NC(=O)c3ccccc3)c2C#N)CO1 (centres undefined),1,1,2,6
COc1cc(C(C)=O)ccc1OCC(O)CN1CCN(c2c(C)cccc2C)CC1 (centres undefined),6,-3,0,45*
CCN(Cc1ccccc1)C(=S)Nc1cc(C(=O)OC)ccc1C(=O)OC,3,2,-2,33*
O=S1(=O)c2c(F)cccc2O[C@@H](COCc2ccccc2)CN1CCc1ccc(F)cc1,·,0,2,1
O=C(/C=C/c1ccc([N+](=O)[O-])cc1)N1CCN(S(=O)(=O)c2ccccc2)CC1,·,47*,3,3
Cc1cc(C(=O)NC2CCC(O)CC2)c(C)o1 (centres undefined),·,89*,-3,-1
O=C(NC(=S)Nc1ccc2[nH]c(=O)[nH]c2c1)c1ccccc1Cl,0,2,1,3
CCC(C)Sc1ccc(-c2nc3cnccn3c2NC2CCCCC2)cc1 (centres undefined),0,6,-21,9
COc1cc(-c2nnc(SCC(=O)OC3CCCCC3)o2)cc(OC)c1OC,-5,8,59*,-2
SMILES,TPT1 inhibitor,CSN deneddyl inh,Rtt109 HAT inh,HNF4A DNA FP
CCN1CCN(CCNC(=O)Nc2ccc([N+](=O)[O-])cc2)CC1,-1,2,2,3
CCOC(=O)C1=CCN(S(=O)(=O)c2ccccc2Br)C1c1ccccc1 (centres undefined),·,4,·,2
O=C(NCCCN1CCCC1=O)c1ccc(OC(F)(F)F)cc1,-2,0,61*,-2
O=C(CN1C(=O)/C(=C\c2ccco2)SC1=S)Nc1ccc(O)cc1C(=O)O,11,70*,2,-37
CC1Cc2cc(S(=O)(=O)N3CCN(c4ccccc4F)CC3)ccc2N1C(=O)C1CC1 (centres undefined),-2,0,-1,-1
O=C(O)c1cc(-c2ccc(/C=C3\NC(=O)N(c4ccccc4)C3=O)o2)ccc1Cl,-4,24,3,-18
Cc1cc(O)ccc1N/C=C/c1onc(C)c1[N+](=O)[O-],5,1,5,-2
Cc1ccc(S(=O)(=O)NC(=O)C2(C)CCN2C(=O)C2CCCCC2)nc1 (centres undefined),·,1,·,1
